Type in all cases: functional
In test [1] the test system is Plasmodium berghei. Description: Antimalarial activity against Plasmodium berghei ANKA infected in C57BL/6J mouse assessed as increase of host survival days at 5 mg/kg, po administered after 24 hrs post infection in presence of 15 mg/kg of mefloquine hydrochloride (reference value: 6.5 days).
For test [2], the system named is Plasmodium berghei. The experiment in a line: Antimalarial activity against Plasmodium berghei ANKA infected in C57BL/6J mouse assessed as decrease of parasitemia level at 5 mg/kg, po administered after 24 hrs post infection measured after 3 days in presence of 15 mg/kg of mefloquine hydrochloride relative to control. The arrangement: scale not given: the % may be the effect or the level left. The method, boiled down: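 Male C57BL/6J mice, 5 weeks old and about 20 g, were infected with P. berghei ANKA (2 × 10⁷ parasitized erythrocytes). At 24 h they got one 200 μL oral dose: 5 mg/kg trioxane plus 15 mg/kg mefloquine hydrochloride in 7:3 Tween 80/ethanol diluted with water. Blood parasitemia was read on day 3 post-infection as % suppression versus untreated infected mice. Four mice per group.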

For test [3], the system named is Plasmodium berghei. Description: Antimalarial activity against Plasmodium berghei ANKA infected in C57BL/6J mouse assessed as increase of host survival days at 15 mg/kg, po administered after 24 hrs post infection (reference value: 6.5 days).
Test [4] relates to Plasmodium berghei. The experiment in a line: Antimalarial activity against Plasmodium berghei ANKA infected in C57BL/6J mouse assessed as decrease of parasitemia level at 15 mg/kg, po administered after 24 hrs post infection measured after 3 days relative to control. On the set-up: scale not given: the % may be the effect or the level left. The method, boiled down:
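Male C57BL/6J mice, 5 weeks old and about 20 g, were infected with P. berghei ANKA at 2 × 10⁷ parasitized erythrocytes. At 24 h post-infection, 4 mice per group received a single oral 200 μL dose in 7:3 Tween 80/ethanol diluted in deionized water. The dose was trioxane 5 mg/kg with mefloquine hydrochloride 15 mg/kg. Parasitemia suppression was read on day 3 versus untreated infected mice.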

In test [5] the test system is Plasmodium berghei. The experiment in a line: Antimalarial activity against Plasmodium berghei ANKA infected in C57BL/6J mouse assessed as parasitemia level at 5 mg/kg, po administered after 24 hrs post infection measured after 30 days in presence of 15 mg/kg of mefloquine hydrochloride relative to control.

Take `C[C@H]1[C@@H]([C@H](C[C@H]2O[C@@H]3O[C@@]4(C)CC[C@H]5[C@H](C)CC[C@@H]([C@H]2C)[C@@]35OO4)OC(=O)Nc2cc(F)cc(F)c2)O[C@@H]2O[C@@]3(C)CC[C@H]4[C@H](C)CC[C@@H]1[C@@]24OO3`: the Survival in the test on Plasmodium berghei [1] amounted to 21.8 days. The Activity in the test with Plasmodium berghei [2] is reported as over 99.9%.

Consider `OC(c1cc(C(F)(F)F)nc2c(C(F)(F)F)cccc12)C1CCCCN1` (configuration not stated) [MEFLOQUINE], for which, in the test with Plasmodium berghei [3], the Survival was 20.3 days. Besides, the Activity with Plasmodium berghei [4] is over 99.9%.

Turning to `C[C@H]1[C@@H]([C@@H](O)C[C@H]2O[C@@H]3O[C@@]4(C)CC[C@H]5[C@H](C)CC[C@@H]([C@H]2C)[C@@]35OO4)O[C@@H]2O[C@@]3(C)CC[C@H]4[C@H](C)CC[C@@H]1[C@@]24OO3`, the Survival in the test with Plasmodium berghei [1] was determined as 25 days. Moreover, the Activity in the test with Plasmodium berghei [2] was over 99.9%.

`C[C@H]1[C@@H]([C@H](C[C@H]2O[C@@H]3O[C@@]4(C)CC[C@H]5[C@H](C)CC[C@@H]([C@H]2C)[C@@]35OO4)OC(=O)Nc2cccc(F)c2)O[C@@H]2O[C@@]3(C)CC[C@H]4[C@H](C)CC[C@@H]1[C@@]24OO3`: the Survival in the test with Plasmodium berghei [1] turned out to be 20.3 days. In addition, in the test with Plasmodium berghei [2], the Activity is reported as over 99.9%.

Turning to `C[C@H]1[C@@H]([C@H](C[C@H]2O[C@@H]3O[C@@]4(C)CC[C@H]5[C@H](C)CC[C@@H]([C@H]2C)[C@@]35OO4)OC(=O)Nc2ccc(C#N)cc2)O[C@@H]2O[C@@]3(C)CC[C@H]4[C@H](C)CC[C@@H]1[C@@]24OO3`, the Survival in the test with Plasmodium berghei [1] turned out to be 17.8 days. The Activity in the test with Plasmodium berghei [2] is listed as over 99.9%.

With `C[C@H]1[C@@H]([C@H](C[C@H]2O[C@@H]3O[C@@]4(C)CC[C@H]5[C@H](C)CC[C@@H]([C@H]2C)[C@@]35OO4)OC(=O)Nc2cccc(C(F)(F)F)c2)O[C@@H]2O[C@@]3(C)CC[C@H]4[C@H](C)CC[C@@H]1[C@@]24OO3`, the Survival in the test with Plasmodium berghei [1] is 18 days. For the same compound, the Activity in the test with Plasmodium berghei [2] is over 99.9%.

On to `C[C@H]1[C@@H]([C@H](C[C@H]2O[C@@H]3O[C@@]4(C)CC[C@H]5[C@H](C)CC[C@@H]([C@H]2C)[C@@]35OO4)OC(=O)Nc2ccc([N+](=O)[O-])cc2)O[C@@H]2O[C@@]3(C)CC[C@H]4[C@H](C)CC[C@@H]1[C@@]24OO3`, for which the Survival in the test on Plasmodium berghei [1] stood at 22 days. The Activity with Plasmodium berghei [2] is over 99.9%.

As for `C[C@H]1[C@@H]([C@H](C[C@H]2O[C@@H]3O[C@@]4(C)CC[C@H]5[C@H](C)CC[C@@H]([C@H]2C)[C@@]35OO4)OC(=O)Nc2ccc(F)c(Cl)c2)O[C@@H]2O[C@@]3(C)CC[C@H]4[C@H](C)CC[C@@H]1[C@@]24OO3`, in the test with Plasmodium berghei [1], the Survival turned out to be 24.8 days. For the same compound, the results for the Activity in the test with Plasmodium berghei [5] and in the test with Plasmodium berghei [2] were 8% and over 99.9%, respectively.

For the compound `C[C@H]1[C@@H]([C@H](C[C@H]2O[C@@H]3O[C@@]4(C)CC[C@H]5[C@H](C)CC[C@@H]([C@H]2C)[C@@]35OO4)OC(=O)Nc2ccc(F)c(F)c2)O[C@@H]2O[C@@]3(C)CC[C@H]4[C@H](C)CC[C@@H]1[C@@]24OO3`, the Survival in the test on Plasmodium berghei [1] was 25.5 days. For the same compound, the Activity is reported as 8% with Plasmodium berghei [5] and over 99.9% with Plasmodium berghei [2].

For the compound `Cc1cc(NC(=O)O[C@@H](C[C@H]2O[C@@H]3O[C@@]4(C)CC[C@H]5[C@H](C)CC[C@@H]([C@H]2C)[C@@]35OO4)[C@H]2O[C@@H]3O[C@@]4(C)CC[C@H]5[C@H](C)CC[C@@H]([C@H]2C)[C@@]35OO4)ccc1F`, the Survival in the test with Plasmodium berghei [1] stood at 13.5 days. The Activity with Plasmodium berghei [2] was over 99.9%.

Regarding `C[C@H]1[C@@H]([C@H](C[C@H]2O[C@@H]3O[C@@]4(C)CC[C@H]5[C@H](C)CC[C@@H]([C@H]2C)[C@@]35OO4)OC(=O)Nc2ccc(C(F)(F)F)cc2)O[C@@H]2O[C@@]3(C)CC[C@H]4[C@H](C)CC[C@@H]1[C@@]24OO3`, the Survival in the test with Plasmodium berghei [1] turned out to be 10.8 days. In addition, the Activity with Plasmodium berghei [2] is on record as over 99.9%.

For the compound `C[C@H]1[C@@H]([C@H](C[C@H]2O[C@@H]3O[C@@]4(C)CC[C@H]5[C@H](C)CC[C@@H]([C@H]2C)[C@@]35OO4)OC(=O)Nc2cccc(Cl)c2)O[C@@H]2O[C@@]3(C)CC[C@H]4[C@H](C)CC[C@@H]1[C@@]24OO3`, in the test with Plasmodium berghei [1], the Survival is 26.8 days. The Activity with Plasmodium berghei [5] was 8%; in the test with Plasmodium berghei [2], over 99.9%.

As to `C[C@H]1[C@@H]([C@H](C[C@H]2O[C@@H]3O[C@@]4(C)CC[C@H]5[C@H](C)CC[C@@H]([C@H]2C)[C@@]35OO4)OC(=O)Nc2ccccc2)O[C@@H]2O[C@@]3(C)CC[C@H]4[C@H](C)CC[C@@H]1[C@@]24OO3`, the Survival in the test with Plasmodium berghei [1] came out at 17 days. Further, the Activity in the test on Plasmodium berghei [2] is reported as over 99.9%.

As for `C[C@H]1[C@@H]([C@H](C[C@H]2O[C@@H]3O[C@@]4(C)CC[C@H]5[C@H](C)CC[C@@H]([C@H]2C)[C@@]35OO4)OC(=O)Nc2ccc(Br)cc2)O[C@@H]2O[C@@]3(C)CC[C@H]4[C@H](C)CC[C@@H]1[C@@]24OO3`, the Survival in the test on Plasmodium berghei [1] worked out at 12.5 days. In addition, the Activity in the test on Plasmodium berghei [2] is listed as over 99.9%.

For the compound `C[C@H]1[C@@H]([C@H](O)C[C@H]2O[C@@H]3O[C@@]4(C)CC[C@H]5[C@H](C)CC[C@@H]([C@H]2C)[C@@]35OO4)O[C@@H]2O[C@@]3(C)CC[C@H]4[C@H](C)CC[C@@H]1[C@@]24OO3`, the Survival with Plasmodium berghei [1] came out at 24.8 days. Moreover, the Activity in the test with Plasmodium berghei [2] is on record as over 99.9%.

Turning to `C[C@H]1[C@@H]([C@H](C[C@H]2O[C@@H]3O[C@@]4(C)CC[C@H]5[C@H](C)CC[C@@H]([C@H]2C)[C@@]35OO4)OC(=O)Nc2ccc(F)cc2)O[C@@H]2O[C@@]3(C)CC[C@H]4[C@H](C)CC[C@@H]1[C@@]24OO3`, the Survival with Plasmodium berghei [1] stood at 18.8 days. The Activity with Plasmodium berghei [2] is listed as over 99.9%.

On to `C[C@H]1[C@@H]([C@H](C[C@H]2O[C@@H]3O[C@@]4(C)CC[C@H]5[C@H](C)CC[C@@H]([C@H]2C)[C@@]35OO4)OC(=O)Nc2ccc(Cl)cc2)O[C@@H]2O[C@@]3(C)CC[C@H]4[C@H](C)CC[C@@H]1[C@@]24OO3`, for which, in the test with Plasmodium berghei [1], the Survival turned out to be 18.3 days. In the test with Plasmodium berghei [2], the Activity is listed as over 99.9%.

(Values after ChEMBL document CHEMBL3120094, “The survival times of malaria-infected mice are prolonged more by several new two-carbon-linked artemisinin-derived dimer carbamates than by the trioxane antimalarial drug artemether” (2014).)
